Screening results: PubChem, several laboratories
CSN deneddyl inh: blocks human CSN-mediated cullin deneddylation | Q92905 | Purified CSN, SCF-Nedd8-OG deneddylation, fluorescence polarization | inhibition, % at 12.5 µM | hit rate 0.38% among 360,000 | AID 651999;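 active = pattern-corrected inhibition above about 35%, with an unprinted fluorescence ratio check between 0.5 and 1.5, limit read from the data, passing the limit was not always enough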;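 note: 0% = enzyme with substrate and 100% = substrate without enzyme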
Target sequence (Q92905 whole entry, looked up, one chain of several): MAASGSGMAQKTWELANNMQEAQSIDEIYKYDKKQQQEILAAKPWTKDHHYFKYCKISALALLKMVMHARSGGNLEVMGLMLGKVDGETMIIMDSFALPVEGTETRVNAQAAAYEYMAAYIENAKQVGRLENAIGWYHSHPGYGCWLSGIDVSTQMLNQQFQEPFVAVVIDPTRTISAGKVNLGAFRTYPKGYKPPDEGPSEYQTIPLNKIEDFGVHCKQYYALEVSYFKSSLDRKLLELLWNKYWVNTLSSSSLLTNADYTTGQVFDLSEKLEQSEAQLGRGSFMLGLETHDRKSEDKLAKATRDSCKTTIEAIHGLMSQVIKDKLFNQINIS
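Material: purified human Csn5 enzyme expressed in HEK293T cells / Medium: Tris buffer pH 7.5, NaCl, DTT, Tween-20, trehalose, ovalbumin / Compound dosing: 12.5 µM single point / Schedule: 90 min incubation of compound, enzyme and substrate at room temperature / Signal: fluorescence polarization of the substrate / Control set: no-enzyme wells high, enzyme-with-substrate wells low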
Rpn11 block: inhibitors of human proteasome Rpn11 | AID 588493 | hit rate 0.59% among 360,000 | inhibition, % at 20 µM | O00487 | human 26S proteasome, Ub4-pepOG fluorescence polarization; 20S core pre-blocked with epoxomicin;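 active = inhibition at 20 µM, scaled to each plate's controls, above about 33%, limit read from the data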
Target sequence (O00487 whole entry, looked up): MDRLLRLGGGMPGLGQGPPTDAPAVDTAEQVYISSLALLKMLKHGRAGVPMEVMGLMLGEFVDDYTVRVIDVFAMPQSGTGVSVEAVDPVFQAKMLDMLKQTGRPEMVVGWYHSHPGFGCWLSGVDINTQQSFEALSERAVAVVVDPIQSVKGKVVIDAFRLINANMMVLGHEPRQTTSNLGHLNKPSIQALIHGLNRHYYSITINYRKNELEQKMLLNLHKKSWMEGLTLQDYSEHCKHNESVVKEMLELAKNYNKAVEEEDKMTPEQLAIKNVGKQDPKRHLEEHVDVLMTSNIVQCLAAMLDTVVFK
IDE act: IDE (human) activation, cell-based; HEK cells, FAbeta-B cleavage, fluorescence polarization; 0% vehicle, 100% cell-free pure enzyme wells; activation, % at 5.96 µM; hit rate 0.073% among 340,000; AID 493087;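 active = activation above the mean of all tested compounds plus 3 SD, set per screening campaign, cut at about 17% in these data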
HNF4A DNA FP: change in binding of human HNF4 alpha to DNA. P41235. HNF4a-FITC DNA binding, fluorescence polarization, 1 h. activity change, % at 10 µM. hit rate 0.3% among 360,000. AID 1224865; in the data active = activity change above about 30%, passing the limit was not always enough
IDE cell inh: inhibitors of human insulin-degrading enzyme in cells. hit rate 0.41% among 320,000. HEK cells, FAbetaB cleavage, fluorescence polarization. AID 434962. inhibition, % at 5.59 µM;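 active = percent inhibition above the average of all tested compounds plus 3 SD, set per screening campaign, cut at about 16% in these data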;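 note: IDE supplied by intact live HEK cells; FP after avidin binding of uncleaved biotin substrate so inhibition keeps polarization high; 0% = DMSO wells and 100% = 60 µM reference IDE inhibitor Ii1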
TPT1 inh: inhibitors of Candida albicans tRNA 2'-phosphotransferase TPT1. hit rate 0.81% among 300,000. recombinant caTPT1, FP RNA substrate dephosphorylation. inhibition, % at 5 µM;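 active = inhibition above the mean of all tested compounds plus 3 SD, set per screening campaign, cut at about 24% in these data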;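 note: plate controls were DMSO alone for no effect and ferristatin control at 100 nM for full effect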
IDE inh confirm: cellular human IDE inhibition, confirmation; shares compounds with IDE cell inh; HEK cells, FAbetaB cleavage, fluorescence polarization; inhibition, % at 5.59 µM; hit rate 51% among 1,200; AID 435028;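 active = mean inhibition across triplicate wells above the cutoff set by the earlier primary insulin-degrading enzyme screen, cut at about 16% in these data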;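 note: 0% = DMSO wells and 100% = 60 µM reference IDE inhibitor Ii1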
HEK cytotox: kills HEK cells in IDE inhibitor counter-screen | shares compounds with IDE cell inh | HEK293 cytotoxicity, ATP luminescence | inhibition, % at 5.59 µM | hit rate 28% among 1,200; in the data active = inhibition above about 22%;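 note: 0% = vehicle wells and 100% = reference cytotoxic drug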
An asterisk follows results filed as active. Hits are enriched below; roughly 1.7% of the tested compounds scored in any of these assays.

What do the screens show for `C1=C(CCNc2ncnc3c2[nH]c2ccccc23)CCCC1`?
CSN deneddyl inh: 9; Rpn11 block: 6; IDE act: -35; HNF4A DNA FP: 5; IDE cell inh: 35*; TPT1 inh: 4; IDE inh confirm: 13; HEK cytotox: 87*

What do the screens show for `O=C(N/N=C/c1ccc(Cl)cc1Cl)c1cccc(N2CCCC2=O)c1`?
CSN deneddyl inh: 1; Rpn11 block: -4; IDE act: -8; HNF4A DNA FP: 1; IDE cell inh: 34*; TPT1 inh: -3; IDE inh confirm: 15; HEK cytotox: 19

What do the screens show for `N#C/C(=C\c1ccco1)c1nc2ccccc2s1`?
CSN deneddyl inh: 1; Rpn11 block: 11; IDE act: -6; HNF4A DNA FP: 7; IDE cell inh: 15; TPT1 inh: 10

How did CCCc1nc2c3ccccc3ccn2c1Cc1ccccc1 do in these assays?
CSN deneddyl inh: -3; Rpn11 block: -11; HNF4A DNA FP: 4

How did Cc1nn(Cc2c(F)c(F)c(F)c(F)c2F)c(C)c1NC(=O)c1ccc(COc2ccc(Cl)cc2Cl)o1 do in these assays?
CSN deneddyl inh: -12; Rpn11 block: 6; IDE act: -10; HNF4A DNA FP: 0; IDE cell inh: 19*; TPT1 inh: -1; IDE inh confirm: 7; HEK cytotox: 34*

What do the screens show for `CC1(C)CC(=O)C/C(=N/NC(=O)c2ccc(-c3ccccc3)cc2)C1`?
CSN deneddyl inh: 14; Rpn11 block: 30; IDE act: -11; HNF4A DNA FP: 19; IDE cell inh: 18*; TPT1 inh: 7; IDE inh confirm: 14; HEK cytotox: 5

What do the screens show for `NC(=O)c1nc(-c2cccs2)nc2c1[nH]c(=O)n2-c1ccc(F)cc1`?
CSN deneddyl inh: 3; Rpn11 block: 12; IDE act: 9; HNF4A DNA FP: 3; IDE cell inh: 5; TPT1 inh: -4

Results for O=C(/C=C/c1ccccc1Cl)Nc1ccc(-c2nnc3n2CCCCC3)cc1 ?
CSN deneddyl inh: 2; Rpn11 block: -8; IDE act: -2; HNF4A DNA FP: 2; IDE cell inh: 31*; TPT1 inh: -1; IDE inh confirm: 1; HEK cytotox: 9

Results for CCCCc1ccc(S(=O)(=O)NC(=O)C2(C)CCN2C(=O)CC2CC2)cc1 (stereo not given) ?
CSN deneddyl inh: -6; Rpn11 block: -9; HNF4A DNA FP: 6

Results for Cc1ccc(NC(=O)N2CCCCCC2)c(C)c1 ?
CSN deneddyl inh: 1; Rpn11 block: 4; IDE act: 6; HNF4A DNA FP: 1

How did COc1cc(C(=O)NCCSc2ccc(Cl)cc2)cc(OC)c1OC do in these assays?
CSN deneddyl inh: 0; Rpn11 block: 4; IDE act: -1; HNF4A DNA FP: -1; IDE cell inh: 11; TPT1 inh: 0

How did Cc1csc2c(N3CCN(C(=O)Nc4ccc(Cl)c(Cl)c4)CC3)ncnc12 do in these assays?
CSN deneddyl inh: 1; Rpn11 block: 4; IDE act: -21; HNF4A DNA FP: 3; IDE cell inh: 21*; TPT1 inh: -1; IDE inh confirm: 9; HEK cytotox: 9

What do the screens show for `CCOC(=O)C1=CC[C@@H](c2cccc(C)c2)N(S(=O)(=O)c2ccc(C)cc2)[C@H]1C(=O)OCC`?
CSN deneddyl inh: -7; Rpn11 block: -2; IDE act: -4; HNF4A DNA FP: -2; IDE cell inh: 16*; IDE inh confirm: 13; HEK cytotox: 12

What do the screens show for `CN1C(=O)CSc2ccc(NC(=O)NCCC3=CCCCC3)cc21`?
CSN deneddyl inh: 1; Rpn11 block: -3; IDE act: -14; HNF4A DNA FP: 1; IDE cell inh: 17*; TPT1 inh: 1; IDE inh confirm: 10; HEK cytotox: 19

What do the screens show for `CN1CCCc2cc3c(C(F)(F)F)cc(=O)oc3nc21`?
CSN deneddyl inh: -31; Rpn11 block: -106; IDE act: 10; HNF4A DNA FP: -72; IDE cell inh: 3; TPT1 inh: -52

How did Brc1ccc2[nH]c3c(N4CCc5ccccc5C4)ncnc3c2c1 do in these assays?
IDE cell inh: 55*; TPT1 inh: 5; IDE inh confirm: 41*; HEK cytotox: 66*

How did CC1(S(=O)(=O)O)CC(=O)c2ccccc2C1=O (stereo not given) do in these assays?
CSN deneddyl inh: 3; Rpn11 block: 2; IDE act: -9; HNF4A DNA FP: -3; IDE cell inh: 43*; TPT1 inh: 0; IDE inh confirm: 116*; HEK cytotox: 29*

What do the screens show for `Cc1nn(S(=O)(=O)c2ccc(Br)cc2)c(C)c1S(=O)(=O)N1CCOCC1`?
CSN deneddyl inh: 0; Rpn11 block: -5; IDE act: -2; HNF4A DNA FP: -3; IDE cell inh: -4; TPT1 inh: -1

Results for Cc1ccc(N2C(=O)N(CC(=O)N3CCOCC3)C(=O)C2C)cc1 (stereo not given) ?
CSN deneddyl inh: -3; Rpn11 block: 1; IDE act: -3; HNF4A DNA FP: 5; IDE cell inh: -5; TPT1 inh: 4

What do the screens show for `S=C(NCc1ccco1)N1CCN(c2nc(-c3ccccc3)cs2)CC1`?
CSN deneddyl inh: 6; Rpn11 block: 14; IDE act: -9; HNF4A DNA FP: -1; IDE cell inh: 18*; TPT1 inh: 0; IDE inh confirm: 7; HEK cytotox: 10

How did O=C(NC1CCCCC1)C1CCN(C(=O)c2ccc(-c3ccccc3)cc2)CC1 do in these assays?
CSN deneddyl inh: 6; Rpn11 block: 5; IDE act: -3; HNF4A DNA FP: -2; IDE cell inh: 18*; TPT1 inh: -4; IDE inh confirm: 6; HEK cytotox: 12

Results for O=C1NC(=S)N(C(=O)c2ccc(F)cc2)/C1=C/c1cccnc1 ?
CSN deneddyl inh: 1; Rpn11 block: 9; HNF4A DNA FP: 3; IDE cell inh: 9; TPT1 inh: 9

How did COc1ccc(-c2csc(-c3cccnc3)n2)cc1C do in these assays?
CSN deneddyl inh: 4; Rpn11 block: 4; IDE act: 0; HNF4A DNA FP: 2; IDE cell inh: 3; TPT1 inh: 1

Results for CN1/C(=C/C=C(C#N)C#N)C=Cc2ccccc21 ?
CSN deneddyl inh: 72; IDE act: -14; HNF4A DNA FP: 138; IDE cell inh: 8; TPT1 inh: 6

Results for CCC(=O)c1ccc(OCC(=O)Nc2cccc(S(=O)(=O)N(C)c3ccccc3)c2)cc1 ?
CSN deneddyl inh: -6; Rpn11 block: 6; IDE act: -8; HNF4A DNA FP: 1; IDE cell inh: 11
